From ChEMBL document CHEMBL3244368, “[3-(1,4-Cyclohexadienyl)-L-alanine,8-lysine]vasopressin: synthesis and some pharmacological properties” (J Med Chem, 1979)
Starred links: 1 amine or outer side, 2 acyl side, 3 side chain; linkers in the order of their positions; H or OH if unused. Non-standard residues stand in square brackets, D forms with d. Residues, ends and D or L forms follow the SMILES beside them. *: point of attachment. X1 = O=C([C@H](CC1=CCC=CC1)N[*:1])[*:2]; Tos = Cc1ccc(S(=O)(=O)*)cc1; Cbz = O=C(OCc1ccccc1)*; Bn = c1ccc(C*)cc1

Experiments:
[1] = Stability of the compound in 0.2 M potassium phosphate buffer at pH 7.7 assessed as hydrolysis by measuring Gly level in presence of pronase and aminopeptidase M; assay type: ADME
Procedure, shortened: (§1)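 Pronase digest in 0.2 M potassium phosphate, pH 7.7, substrate:enzyme 5:1, 37 °C, enzyme split over 18 h + 4 h. Digest acidified, clarified and lyophilized, then treated with aminopeptidase M (0.2 M potassium phosphate, pH 7.7, substrate:enzyme 1:1.5, 3 h, 37 °C). Amino acid analysis.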

[2] = Stability of the compound in […] assessed as hydrolysis by measuring Leu/Lys level in presence of alpha-amylase preparation and cyclohexadiene; assay type: ADME; conditions: buffer
Procedure, shortened: (§2)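 Aspergillus oryzae α-amylase preparation, 1 mg per 0.9 µmol peptide, in potassium phosphate buffer pH 7, with 1,4-cyclohexadiene (10 µL) and toluene, under N2, 37 °C, 17 h. Adjusted to pH 2.2 for amino acid analysis. Phe from a control of constituent amino acids plus enzyme subtracted to give Phe in residue 3.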

[3] = Stability of the compound in 0.2 M potassium phosphate buffer at pH 7.7 assessed as hydrolysis by measuring Ile/Phe + DiHPe level in presence of alpha-amylase preparation; assay type: ADME
[4] = Stability of the compound in 0.2 M potassium phosphate buffer at pH 7.7 assessed as hydrolysis by measuring Asn/Gln level in presence of alpha-amylase preparation and aminopeptidase M; assay type: ADME
[5] = Stability of the compound in 0.2 M potassium phosphate buffer at pH 7.7 assessed as hydrolysis by measuring Gly level in presence of alpha-amylase preparation; assay type: ADME
[6] = Stability of the compound in 0.2 M potassium phosphate buffer at pH 7.7 assessed as hydrolysis by measuring Asn/Gln level in presence of papain and aminopeptidase M; assay type: ADME
Procedure, shortened: (§3)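 Papain digest in 0.5 M ammonium acetate, pH 5.3, with 0.15% mercaptoethanol, substrate:enzyme 20:1, 6 h at 37 °C. Acidified, clarified and lyophilized, then aminopeptidase M digest in 0.2 M potassium phosphate, pH 7.7, substrate:enzyme 1:1.5, 3 h at 37 °C. Amino acid analysis.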

[7] = Stability of the compound in 0.2 M potassium phosphate buffer at pH 7.7 assessed as hydrolysis by measuring Ile/Phe + DiHPe level in presence of pronase; assay type: ADME
Procedure, shortened: (§4)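 Pronase digest in 0.2 M potassium phosphate buffer, pH 7.7, substrate:enzyme 5:1. Half the enzyme added at start and half after 18 h at 37 °C, then incubated 4 h more. Released amino acids quantified by amino acid analysis.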

[8] = Stability of the compound in 0.2 M potassium phosphate buffer at pH 7.7 assessed as hydrolysis by measuring Asn/Gln level in presence of alpha-amylase preparation; assay type: ADME
[9] = Stability of the compound in 0.2 M potassium phosphate buffer at pH 7.7 assessed as hydrolysis by measuring Asn/Gln level in presence of pronase; assay type: ADME; procedure, shortened: as §4
[10] = Stability of the compound in 0.2 M potassium phosphate buffer at pH 7.7 assessed as hydrolysis by measuring Ile/Phe + DiHPe level in presence of pronase and aminopeptidase M; assay type: ADME; procedure, shortened: as §1
[11] = Stability of the compound in 0.2 M potassium phosphate buffer at pH 7.7 assessed as hydrolysis by measuring Ile/Phe + DiHPe level in presence of alpha-amylase preparation and aminopeptidase M; assay type: ADME
[12] = Stability of the compound in 0.2 M potassium phosphate buffer at pH 7.7 assessed as hydrolysis by measuring Leu/Lys level in presence of alpha-amylase preparation; assay type: ADME
[13] = Stability of the compound in 0.2 M potassium phosphate buffer at pH 7.7 assessed as hydrolysis by measuring Tyr level in presence of alpha-amylase preparation and aminopeptidase M; assay type: ADME
[14] = Stability of the compound in 0.2 M potassium phosphate buffer at pH 7.7 assessed as hydrolysis by measuring Leu/Lys level in presence of papain and aminopeptidase M; assay type: ADME; procedure, shortened: as §3
[15] = Stability of the compound in 0.2 M potassium phosphate buffer at pH 7.7 assessed as hydrolysis by measuring Leu/Lys level in presence of pronase and aminopeptidase M; assay type: ADME; procedure, shortened: as §1
[16] = Stability of the compound in 0.2 M potassium phosphate buffer at pH 7.7 assessed as hydrolysis by measuring Ile/Phe + DiHPe level in presence of papain and aminopeptidase M; assay type: ADME; procedure, shortened: as §3
[17] = Stability of the compound in 0.2 M potassium phosphate buffer at […] assessed as hydrolysis by measuring Gly level in presence of alpha-amylase preparation and cyclohexadiene; assay type: ADME; procedure, shortened: as §2
[18] = Stability of the compound in 0.2 M potassium phosphate buffer at […] assessed as hydrolysis by measuring Tyr level in presence of alpha-amylase preparation and cyclohexadiene; assay type: ADME; procedure, shortened: as §2
[19] = Stability of the compound in […] assessed as hydrolysis by measuring Asn/Gln level in presence of alpha-amylase preparation and cyclohexadiene; assay type: ADME; conditions: buffer; procedure, shortened: as §2
[20] = Stability of the compound in 0.2 M potassium phosphate buffer at pH 7.7 assessed as hydrolysis by measuring Asn/Gln level in presence of pronase and aminopeptidase M; assay type: ADME; procedure, shortened: as §1
[21] = Stability of the compound in 0.2 M potassium phosphate buffer at pH 7.7 assessed as hydrolysis by measuring Gly level in presence of pronase; assay type: ADME; procedure, shortened: as §4
[22] = Stability of the compound in 0.2 M potassium phosphate buffer at pH 7.7 assessed as hydrolysis by measuring Tyr level in presence of papain and aminopeptidase M; assay type: ADME; procedure, shortened: as §3
[23] = Stability of the compound in 0.2 M potassium phosphate buffer at pH 7.7 assessed as hydrolysis by measuring Gly level in presence of papain and aminopeptidase M; assay type: ADME; procedure, shortened: as §3
[24] = Stability of the compound in 0.2 M potassium phosphate buffer at pH 7.7 assessed as hydrolysis by measuring Leu/Lys level in presence of pronase; assay type: ADME; procedure, shortened: as §4
[25] = Stability of the compound in […] potassium phosphate buffer at […] assessed as hydrolysis by measuring Ile/Phe + DiHPe level in presence of alpha-amylase preparation and cyclohexadiene; assay type: ADME; procedure, shortened: as §2
[26] = Stability of the compound in 0.2 M potassium phosphate buffer at pH 7.7 assessed as hydrolysis by measuring Tyr level in presence of alpha-amylase preparation; assay type: ADME
[27] = Stability of the compound in 0.2 M potassium phosphate buffer at pH 7.7 assessed as hydrolysis by measuring Gly level in presence of alpha-amylase preparation and aminopeptidase M; assay type: ADME
[28] = Stability of the compound in 0.2 M potassium phosphate buffer at pH 7.7 assessed as hydrolysis by measuring Leu/Lys level in presence of alpha-amylase preparation and aminopeptidase M; assay type: ADME
[29] = Stability of the compound in potassium phosphate buffer at pH 7 assessed as hydrolysis by measuring Phe level in presence of alpha-amylase preparation
[30] = Stability of the compound in potassium phosphate buffer at pH 7 assessed as hydrolysis by measuring Phe level in presence of alpha-amylase preparation and cyclohexadiene
[31] = Stability of the compound in potassium phosphate buffer at pH 7 assessed as hydrolysis by measuring DiHPe level in presence of alpha-amylase preparation and cyclohexadiene
[32] = Stability of the compound in potassium phosphate buffer at pH 7 assessed as hydrolysis by measuring DiHPe level in presence of alpha-amylase preparation
[33] = Stability of the compound in 0.2 M potassium phosphate buffer at pH 7.7 assessed as hydrolysis by measuring Tyr level in presence of pronase; assay type: ADME; procedure, shortened: as §4

Row | Drug degradation [3] [mol%] | Drug degradation [5] [mol%] | Drug degradation [7] [mol%] | Drug degradation [8] [mol%] | Drug degradation [9] [mol%] | Drug degradation [12] [mol%] | Drug degradation [18] [mol%] | Drug degradation [21] [mol%] | Drug degradation [24] [mol%] | Drug degradation [26] [mol%] | SMILES | other results
1 | 75 | 50 | 38 | 72 | 86 | 72 | 23 | 44 | 46 | 26 | CC[C@H](C)[C@H](NC(=O)[C@H](Cc1ccc(O)cc1)NC(=O)[C@@H](N)CS(=O)(=O)O)C(=O)N[C@@H](CCC(N)=O)C(=O)N[C@@H](CC(N)=O)C(=O)N[C@@H](CS(=O)(=O)O)C(=O)N1CCC[C@H]1C(=O)N[C@@H](CC(C)C)C(=O)NCC(N)=O | Drug degradation [1]: 54 mol%; Drug degradation [2]: 57 mol%; Drug degradation [4]: 90 mol%; Drug degradation [6]: 14 mol%; Drug degradation [10]: 65 mol%; Drug degradation [11]: 82 mol%; Drug degradation [13]: 35 mol%; Drug degradation [14]: 14 mol%; Drug degradation [15]: 65 mol%; Drug degradation [16]: 13 mol%; Drug degradation [17]: 38 mol%; Drug degradation [19]: 86 mol%; Drug degradation [20]: 124 mol%; Drug degradation [22]: 30 mol%; Drug degradation [23]: 13 mol%; Drug degradation [25]: 51 mol%; Drug degradation [27]: 60 mol%; Drug degradation [28]: 85 mol%
2 |  | 18 |  | 67 |  |  | 73 |  |  | 77 | Cc1ccc(S(=O)(=O)NCCCC[C@H](NC(=O)[C@@H]2CCCN2C(=O)[C@H](CSCc2ccccc2)NC(=O)[C@H](CC(N)=O)NC(=O)[C@H](CCC(N)=O)NC(=O)[C@H](CC2=CCC=CC2)NC(=O)[C@H](Cc2ccc(OCc3ccccc3)cc2)NC(=O)[C@H](CSCc2ccccc2)NC(=O)OCc2ccccc2)C(=O)NCC(N)=O)cc1 (Cbz-C(Bn)Y(Bn)[X1]QNC(Bn)PK(Tos)G-NH2) | Drug degradation [29]: 3.9 mol%; Drug degradation [30]: 4.4 mol%; Drug degradation [31]: 52.4 mol%; Drug degradation [32]: 57.6 mol%
3 | 72 | 63 | 54 | 110 | 76 | 77 |  | 36 | 60 | 63 | CC[C@H](C)[C@@H]1NC(=O)[C@H](Cc2ccc(O)cc2)NC(=O)[C@@H](N)CSSC[C@@H](C(=O)N2CCC[C@H]2C(=O)N[C@@H](CC(C)C)C(=O)NCC(N)=O)NC(=O)[C@H](CC(N)=O)NC(=O)[C@H](CCC(N)=O)NC1=O [OXYTOCIN] | Drug degradation [33]: 70 mol%
